Data published in paper PMC3466594 (Organometallics, 2012).
Values after ≈ are worked out from the molar mass of the structure shown. Values joined by “and” are separate entries in the source; they are usually repeats but may differ in a detail not shown here. Identical values can stand only once.

Key:
[1] = system: normal T-lymphocytes (peripheral blood mononuclear cells: PBMC); conditions: PBMC vs Jurkat; ref [34]; cited from earlier work
[2] = system: Jurkat-shBak cells (Bax/Bak-deficient Jurkat cells); conditions: 25 μM; ref [33]; cited from earlier work
[3] = system: Jurkat control (CN) cells; conditions: 25 μM; ref [33]; cited from earlier work
[4] = ref [34], cited from earlier work
[5] = Solubility; format: physicochemical
[6] = Stability in solution by 31P{1H} NMR; format: physicochemical; conditions: for half-life in d6-DMSO:D2O mixture: d6-DMSO:D2O (1:1 / 50:50)
[7] = system: plasmid (pBR322) DNA; test: Electrophoresis mobility shift assay with plasmid DNA; format: binding; conditions: metal/DNA ratios 0.25, 0.5, 1.0; 37 °C, 20 h
Summary of the method: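 pBR322 plasmid DNA (20 μg/mL) in 5 mM Tris/HCl, 50 mM NaClO4, pH 7.39 was incubated with test compound at compound:DNA molar ratios of […] for 20 h at 37 °C in the dark. Free DNA and cisplatin-DNA adduct served as controls. Samples were run on 1% agarose in TAE for 1.5 h at 80 V, then stained 30 min with GelRed.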

For `N.N.[Cl][Pt][Cl]` [Cisplatin, cisplatin], the “times less toxic to PBMC than to Jurkat cell lines” value [1] is listed as 70 times, the “death of Jurkat-shBak cells” value [2] is listed as “less than 8%” and the “death of Jurkat control (CN) cells” value [3] is listed as “around 60%”.

In the case of `O=C(N=P12CN3CN(CN(C3)C1)C2)c1ccccn1` [TPA=N-C(O)-2-NC5H4], the “time to 50% decomposition in D2O” value ([4]; D2O) is given as 12 h and the “half-life in d6-DMSO:D2O (1:1)” value ([4]; d6-DMSO:D2O (1:1)) is given as 48 h.

For “[Pd{C6H4(C(O)N=TPA-kC,N)-2}{C12H6N2(C6H4SO3Na)2}] [compound 5]”, the “Solubility (H2O)” value [5] was 1.0 mM and 0.90 mg/mL, the “stability under biological testing conditions” value ([6]; 24 h) was “stable” and the “stable in d6-DMSO solution over” value ([6]; d6-DMSO) was “over 2 days”. For the same molecule, the “half-life in d6-DMSO:D2O mixture” value [6] was “above 4 days”.

In the case of `O=C(N=P12CN3CN(CN(C3)C1)C2)c1ccccc1Br` [compound 1, TPA=N-C(O)-2BrC6H4], the “Solubility (H2O)” value [5] was 28 mM (≈ 9940 µg/mL), the “solubility in H2O” value [5] was 10000 µg/mL (≈ 28.2 mM) and the “change in electrophoretic mobility of pBR322 forms (CCC Form I, OC Form II)” value [7] was “does not cause any shift for either form”. For the same molecule, the “half-life in D2O” value ([6]; D2O) was 48 h, the “stability in DMSO solution” value ([6]; DMSO) was “over two weeks” and the “half-life in d6-DMSO:D2O mixture” value [6] was 336 h.
